Consider 29 molecules from paper PMC8451688 (Journal of Enzyme Inhibition and Medicinal Chemistry, 2021).

Read-outs that look alike come from different tables or passages of the source.

Test [1] relates to A549 cells. The test can be described thus: cells. The class given is cell-based, human. To be noted: mean of triplicate; for IC50 (%inhibition ± SD) A549: Table 3.
For test [2], the system named is NRK-52E cells. Format: cell-based. The note with it: Table 3; normal rat kidney cell line; MTT.
In test [3] the test system is PC-3 cells. Format: cell-based, human. The note with it: Table 3; MTT; mean of triplicate.
For test [4], the system named is HepG2 cells. The class given is cell-based, human. The note with it: Table 3; MTT; mean of triplicate.
Test [5] relates to A549 cells. The test can be described thus: Cell cycle analysis by PI flow cytometry. To be noted: 24 h. The class given is cell-based, human. A digest of the protocol:
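A549 cells were treated for 24 h with test compound at 0, 4 or 8 µM, with 0.1% DMSO as control. Cells were collected and washed twice in cold PBS, then fixed in cold 70% ethanol overnight at 4 °C. They were treated with 1 mg/mL RNase A for 30 min at 37 °C, stained with PI for 30 min at 4 °C in the dark, and analysed by flow cytometry.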

Setting [6] is: Homo sapiens, A549, read-out: IC50 A549, MTT.

By IC50 is commonly meant the concentration that inhibits the measured activity by half. Take `O=C(CN1C(=O)/C(=C/c2cccc([N+](=O)[O-])c2)SC1=S)Nc1ccccc1` [I6, (Z)-2–(5-(3-nitrobenzylidene)-4-oxo-2-thioxothiazolidin-3-yl)-N-phenylacetamide]: the IC50 in test [1] (setting [6]) was found to be 22.9 ± 2.07 µM.
The same measure, in the same setting: under `O=C(CN1C(=O)/C(=C/c2cccs2)SC1=S)Nc1ccccc1` [I25, (Z)-2–(4-oxo-5-(thiophen-2-ylmethylene)-2-thioxothiazolidin-3-yl)-N-phenylacetamide] stands 16 ± 3.46 µM; under `COc1cccc(NC(=O)CN2C(=O)/C(=C/C3CC3)SC2=S)c1` [I32, (Z)-2–(5-(cyclopropylmethylene)-4-oxo-2-thioxothiazolidin-3-yl)-N-(3-methoxyphenyl)acetamide], 39.1 ± 5.62 µM.
The same measure, in the same setting: next, `O=C(CN1C(=O)/C(=C/c2ccncc2)SC1=S)Nc1ccccc1` [I29, (Z)-2-(4-oxo-5-(pyridin-4-ylmethylene)-2-thioxothiazolidin-3-yl)-N-phenylacetamide]: 26.4 ± 8 µM.
In the case of `O=C(CN1C(=O)/C(=C/c2ccco2)SC1=S)Nc1ccccc1` [I24, (Z)-2-(5-(furan-2-ylmethylene)-4-oxo-2-thioxothiazolidin-3-yl)-N-phenylacetamide], the “IC50 (%inhibition ± SD) NRK-52E” value in test [2] is on record as 20.1 ± 2.12%. For the same molecule, in test [3], the “IC50 (%inhibition ± SD) PC-3” value came out at 25.1 ± 3.39%.
As for `O=C(CN1C(=O)/C(=C/c2ccc([N+](=O)[O-])cc2)SC1=S)Nc1ccccc1` [I12, (Z)-2–(5-(4-nitrobenzylidene)-4-oxo-2-thioxothiazolidin-3-yl)-N-phenylacetamide], the IC50 in test [1] (setting [6]) is 23.6 ± 3 µM.
In the case of `CCOc1ccc(/C=C2\SC(=S)N(CC(=O)Nc3ccccc3)C2=O)cc1` [I19, (Z)-2-(5-(4-ethoxybenzylidene)-4-oxo-2-thioxothiazolidin-3-yl)-N-phenylacetamide], in test [4], the “IC50 (%inhibition ± SD) HepG2” value was found to be 18.8 ± 5.40%. The “IC50 (%inhibition ± SD) NRK-52E” value in test [2] amounted to 11.0 ± 3.10%. The “IC50 (%inhibition ± SD) PC-3” value in test [3] was 18.1 ± 3.68%.
`O=C(CN1C(=O)/C(=C/c2ccc(O)cc2)SC1=S)Nc1ccccc1` [I16, (Z)-2-(5-(4-hydroxybenzylidene)-4-oxo-2-thioxothiazolidin-3-yl)-N-phenylacetamide]: the IC50 in test [1] (setting [6]) worked out at 16.8 ± 3.66 µM.
Turning to `COc1ccccc1/C=C1\SC(=S)N(CC(=O)Nc2ccccc2)C1=O` [I5, (Z)-2–(5-(2-methoxybenzylidene)-4-oxo-2-thioxothiazolidin-3-yl)-N-phenylacetamide], the IC50 in test [1] (setting [6]) is 13.4 ± 5.03 µM. The “IC50 (%inhibition ± SD) A549” value in test [1] (MTT) amounted to 13.4 ± 5.03%. In test [4], the “IC50 (%inhibition ± SD) HepG2” value turned out to be 36.4 ± 8.00%. In addition, the “IC50 (%inhibition ± SD) NRK-52E” value in test [2] turned out to be 17.4 ± 4.57%.
Regarding “(Z)-2-(5-(cyclohex-2-en-1-ylmethylene)-4-oxo-2-thioxothiazolidin-3-yl)-N-phenylacetamide [I27]”, the IC50 in test [1] (read-out: IC50 A549, MTT) was 51.3 ± 9.09 µM.
In the case of `O=C(CN1C(=O)/C(=C/c2ccc(C(F)(F)F)cc2)SC1=S)Nc1ccccc1` [I13, (Z)-2-(4-oxo-2-thioxo-5-(4-(trifluoromethyl)benzylidene)thiazolidin-3-yl)-N-phenylacetamide], the IC50 in test [1] (setting [6]) came to 20.1 ± 3.13 µM.
Same read-out and setting: next, `O=C(CN1C(=O)/C(=C/c2ccc(Cl)cc2Cl)SC1=S)Nc1ccccc1` [I21, (Z)-2-(5-(2,4-dichlorobenzylidene)-4-oxo-2-thioxothiazolidin-3-yl)-N-phenylacetamide]: 36.9 ± 1.36 µM; `COc1cccc(NC(=O)CN2C(=O)/C(=C/c3ccco3)SC2=S)c1` [I33, (Z)-2–(5-(furan-2-ylmethylene)-4-oxo-2-thioxothiazolidin-3-yl)-N-(3-methoxyphenyl)acetamide]: 46.5 ± 7.31 µM; `O=C(CN1C(=O)/C(=C/c2ccc(F)cc2)SC1=S)Nc1ccccc1` [I14, (Z)-2–(5-(4-fluorobenzylidene)-4-oxo-2-thioxothiazolidin-3-yl)-N-phenylacetamide]: 18.8 ± 3.31 µM.
On the same count and under the same terms, under `O=C(CN1C(=O)/C(=C/C2CC2)SC1=S)Nc1ccccc1` [I23, (Z)-2-(5-(cyclopropylmethylene)-4-oxo-2-thioxothiazolidin-3-yl)-N-phenylacetamide] stands 15.7 ± 0.98 µM; under `COc1cccc(NC(=O)CN2C(=O)/C(=C/c3cccs3)SC2=S)c1` [I34, (Z)-N-(3-methoxyphenyl)-2–(4-oxo-5-(thiophen-2-ylmethylene)-2-thioxothiazolidin-3-yl)acetamide], 17.8 ± 3.75 µM; under `O=C(CN1C(=O)/C(=C/c2cccc(O)c2)SC1=S)Nc1ccccc1` [I10, (Z)-2–(5-(3-hydroxybenzylidene)-4-oxo-2-thioxothiazolidin-3-yl)-N-phenylacetamide], 42.8 ± 6.5 µM.
Same read-out and setting: under `O=C(CN1C(=O)/C(=C/c2cccc(F)c2)SC1=S)Nc1ccccc1` [I7, (Z)-2–(5-(3-fluorobenzylidene)-4-oxo-2-thioxothiazolidin-3-yl)-N-phenylacetamide] stands 29.6 ± 3.72 µM.
For `O=C(CN1C(=O)/C(=C/c2ccccc2F)SC1=S)Nc1ccccc1` [I2, (Z)-2–(5-(2-fluorobenzylidene)-4-oxo-2-thioxothiazolidin-3-yl)-N-phenylacetamide], the half-inhibitory concentration (IC50) in test [1] (read-out: IC50 A549, MTT) worked out at 22.7 ± 5.45 µM.
`O=C(CN1C(=O)/C(=C/c2cccc(Cl)c2)SC1=S)Nc1ccccc1` [I8, (Z)-2–(5-(3-chlorobenzylidene)-4-oxo-2-thioxothiazolidin-3-yl)-N-phenylacetamide]: the IC50 in test [1] (setting [6]) is 31 ± 2.21 µM.
Still for that read-out and setting: under `O=C(CN1C(=O)/C(=C/c2ccccn2)SC1=S)Nc1ccccc1` [I28, (Z)-2-(4-oxo-5-(pyridin-2-ylmethylene)-2-thioxothiazolidin-3-yl)-N-phenylacetamide] stands 17.3 ± 3.9 µM.
“(Z)-2-(5-(2-hydroxy-3-methoxybenzylidene)-4-oxo-2-thioxothiazolidin-3-yl)-N-phenylacetamide [I22]”: the IC50 in test [1] (read-out: IC50 A549, MTT) turned out to be 84.9 ± 9 µM.
`O=C(CN1C(=O)/C(=C/c2ccccc2O)SC1=S)Nc1ccccc1` [I4, (Z)-2–(5-(2-hydroxybenzylidene)-4-oxo-2-thioxothiazolidin-3-yl)-N-phenylacetamide]: the IC50 in test [1] (setting [6]) stood at 15.8 ± 3.03 µM.
With “(Z)-2-(5-(4-(dimethylamino)benzylidene)-4-oxo-2-thioxothiazolidin-3-yl)-N-phenylacetamide [I20]”, in test [1] (MTT), the “IC50 (%inhibition ± SD) A549” value is listed as 7.00 ± 1.06%. In addition, the IC50 in test [1] (read-out: IC50 A549, MTT) was 7 ± 1.06 µM. Further, the “IC50 (%inhibition ± SD) HepG2” value in test [4] came out at 20.3 ± 2.93%. Also, in test [2], the “IC50 (%inhibition ± SD) NRK-52E” value is recorded as 14.7 ± 1.58%. Besides, in test [3], the “IC50 (%inhibition ± SD) PC-3” value was 19.9 ± 5.56%. For the same molecule, the “percentage of cells in G2/M” value worked out at 10.92% in test [5] (A549, 4 µM) and 15.45% in test [5] (A549, 8 µM).
`COc1cccc(NC(=O)CN2C(=O)/C(=C/c3ccccc3)SC2=S)c1` [I30, (Z)-2-(5-benzylidene-4-oxo-2-thioxothiazolidin-3-yl)-N-(3-methoxyphenyl)acetamide]: the concentration for half-maximal inhibition (IC50) in test [1] (setting [6]) is 22.1 ± 3.41 µM.
Still for that read-out and setting: under `CC(C)c1ccc(/C=C2\SC(=S)N(CC(=O)Nc3ccccc3)C2=O)cc1` [I17, (Z)-2-(5-(4-isopropylbenzylidene)-4-oxo-2-thioxothiazolidin-3-yl)-N-phenylacetamide] stands 20.7 ± 3.33 µM.
Turning to `O=C(CN1C(=O)/C(=C/c2ccc[nH]2)SC1=S)Nc1ccccc1` [I26, (Z)-2-(5-((1H-pyrrol-2-yl)methylene)-4-oxo-2-thioxothiazolidin-3-yl)-N-phenylacetamide], the IC50 in test [1] (setting [6]) came to 20 ± 4.25 µM.
`O=C(CN1C(=O)/C(=C/c2ccc(Cl)cc2)SC1=S)Nc1ccccc1` [I15, (Z)-2–(5-(4-chlorobenzylidene)-4-oxo-2-thioxothiazolidin-3-yl)-N-phenylacetamide]: the “IC50 (%inhibition ± SD) HepG2” value in test [4] worked out at 20.6 ± 5.19%. Moreover, the “IC50 (%inhibition ± SD) NRK-52E” value in test [2] is reported as 15.1 ± 2.45%. In addition, the “IC50 (%inhibition ± SD) PC-3” value in test [3] is listed as 17.6 ± 2.51%.
For the molecule `O=C(CN1C(=O)/C(=C/c2ccccc2)SC1=S)Nc1ccccc1` [I1, (Z)-2–(5-benzylidene-4-oxo-2-thioxothiazolidin-3-yl)-N-phenylacetamide], the IC50 in test [1] (setting [6]) was found to be 11.3 ± 1.5 µM. Further, the “IC50 (%inhibition ± SD) A549” value in test [1] (MTT) is listed as 11.3 ± 1.50%. In addition, the “IC50 (%inhibition ± SD) HepG2” value in test [4] is given as 24.7 ± 8.91%. For the same molecule, the “IC50 (%inhibition ± SD) NRK-52E” value in test [2] is reported as 13.1 ± 3.58%. The “IC50 (%inhibition ± SD) PC-3” value in test [3] is given as 21.7 ± 2.89%.
